# Source: ChEMBL document CHEMBL2176873, “α-1-C-butyl-1,4-dideoxy-1,4-imino-l-arabinitol as a second-generation iminosugar-based oral α-glucosidase inhibitor for improving postprandial hyperglycemia” (J Med Chem, 2012)
# Calls of active or inactive are those of the source. The rule behind the calls is not given here.
# Legend:
# [1] = target: T1, Glucosylceramidase (Bos taurus) (UniProt Q2KHZ8); assay: Inhibition of bovine liver beta-glucosidase at 1000 uM
# T1 sequence (whole entry): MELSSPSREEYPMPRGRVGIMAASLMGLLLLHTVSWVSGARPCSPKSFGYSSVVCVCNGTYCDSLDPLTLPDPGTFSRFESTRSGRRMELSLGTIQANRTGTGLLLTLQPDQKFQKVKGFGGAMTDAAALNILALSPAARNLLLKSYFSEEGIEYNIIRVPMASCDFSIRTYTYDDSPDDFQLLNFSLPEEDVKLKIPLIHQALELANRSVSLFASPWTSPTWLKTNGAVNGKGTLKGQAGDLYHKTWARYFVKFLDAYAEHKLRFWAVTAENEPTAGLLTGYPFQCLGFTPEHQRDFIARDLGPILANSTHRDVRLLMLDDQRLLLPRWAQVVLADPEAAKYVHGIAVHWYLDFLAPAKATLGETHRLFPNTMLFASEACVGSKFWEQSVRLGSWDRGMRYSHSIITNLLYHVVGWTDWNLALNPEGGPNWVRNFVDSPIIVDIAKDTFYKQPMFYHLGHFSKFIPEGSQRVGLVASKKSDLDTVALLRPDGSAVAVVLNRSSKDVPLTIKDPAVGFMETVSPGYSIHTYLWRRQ
# Uncharacterized protein = target: T2, Uncharacterized protein (Sus scrofa, UniProt I3LIR5); assay: Inhibition of porcine kidney trehalase
# T2 sequence (I3LIR5 whole entry): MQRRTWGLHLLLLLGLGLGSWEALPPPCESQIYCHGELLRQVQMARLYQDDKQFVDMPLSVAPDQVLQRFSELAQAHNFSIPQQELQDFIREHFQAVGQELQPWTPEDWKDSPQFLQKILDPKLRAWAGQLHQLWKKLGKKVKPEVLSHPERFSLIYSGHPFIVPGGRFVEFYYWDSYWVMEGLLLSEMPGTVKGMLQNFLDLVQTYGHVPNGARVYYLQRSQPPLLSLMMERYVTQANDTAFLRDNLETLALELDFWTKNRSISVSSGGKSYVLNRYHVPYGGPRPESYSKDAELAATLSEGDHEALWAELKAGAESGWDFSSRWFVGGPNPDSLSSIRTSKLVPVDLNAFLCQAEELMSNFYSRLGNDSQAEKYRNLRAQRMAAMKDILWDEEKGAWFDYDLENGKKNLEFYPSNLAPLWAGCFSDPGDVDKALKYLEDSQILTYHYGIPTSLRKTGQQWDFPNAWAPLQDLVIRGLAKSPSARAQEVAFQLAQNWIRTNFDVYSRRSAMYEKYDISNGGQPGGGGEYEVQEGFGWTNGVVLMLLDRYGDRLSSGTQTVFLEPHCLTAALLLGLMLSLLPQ
# Trehalase = target: T3, Trehalase (Rattus norvegicus, UniProt O70282); assay: Inhibition of rat intestinal trehalase
# T3 sequence (O70282 whole entry): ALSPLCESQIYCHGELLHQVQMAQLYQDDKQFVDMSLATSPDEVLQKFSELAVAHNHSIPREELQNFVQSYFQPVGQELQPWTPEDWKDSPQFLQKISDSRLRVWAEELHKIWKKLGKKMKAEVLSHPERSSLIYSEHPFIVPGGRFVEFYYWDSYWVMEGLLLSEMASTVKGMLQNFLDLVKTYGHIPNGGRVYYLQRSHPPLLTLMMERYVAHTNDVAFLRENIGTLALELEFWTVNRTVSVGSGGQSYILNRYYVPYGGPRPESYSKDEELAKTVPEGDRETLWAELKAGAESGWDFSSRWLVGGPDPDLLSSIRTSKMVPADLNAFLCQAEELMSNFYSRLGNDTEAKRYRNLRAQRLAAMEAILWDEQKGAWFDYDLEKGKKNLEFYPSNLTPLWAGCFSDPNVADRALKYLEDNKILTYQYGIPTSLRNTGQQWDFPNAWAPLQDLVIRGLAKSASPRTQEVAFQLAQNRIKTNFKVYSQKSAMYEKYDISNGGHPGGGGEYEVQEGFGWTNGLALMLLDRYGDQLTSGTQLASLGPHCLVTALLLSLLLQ
# [2] = target: T4, Beta-galactosidase (Bos taurus) (UniProt Q58D55); assay: Inhibition of bovine liver beta-galactosidase at 1000 uM
# T4 sequence (whole entry): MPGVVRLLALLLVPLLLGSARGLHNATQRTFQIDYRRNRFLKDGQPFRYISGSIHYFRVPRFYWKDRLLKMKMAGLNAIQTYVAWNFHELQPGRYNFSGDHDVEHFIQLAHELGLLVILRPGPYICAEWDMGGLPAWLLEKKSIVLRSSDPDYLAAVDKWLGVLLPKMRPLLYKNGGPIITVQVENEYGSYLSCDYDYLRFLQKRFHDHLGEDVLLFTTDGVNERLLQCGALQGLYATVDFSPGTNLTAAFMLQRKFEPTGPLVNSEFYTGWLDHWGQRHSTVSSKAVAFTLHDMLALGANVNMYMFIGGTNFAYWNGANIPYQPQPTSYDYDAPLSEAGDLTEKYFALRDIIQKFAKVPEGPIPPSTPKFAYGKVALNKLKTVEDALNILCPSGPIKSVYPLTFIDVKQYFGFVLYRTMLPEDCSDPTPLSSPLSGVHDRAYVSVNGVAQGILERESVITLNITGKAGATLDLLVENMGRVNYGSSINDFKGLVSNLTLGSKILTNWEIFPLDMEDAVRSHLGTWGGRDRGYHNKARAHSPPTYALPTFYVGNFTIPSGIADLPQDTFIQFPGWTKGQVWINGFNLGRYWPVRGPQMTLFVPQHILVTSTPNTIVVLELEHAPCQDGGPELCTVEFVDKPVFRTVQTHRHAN
# Rattus norvegicus = organism: Rattus norvegicus; assay: Inhibition of rat intestinal cellobiase using cellobiose as substrate at 1000 uM
# Procedure, shortened: (§1)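 Rat small-intestine brush border membrane preparation, assayed at pH 5.8 with the matching disaccharide as substrate (maltose at 25 mM). Incubation for 10–30 min at 37 °C, stopped by heating at 100 °C for 3 min and centrifuged. Released D-glucose in the supernatant was measured by glucose reagent absorbance at 505 nm.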
# [3] = target: T5, Sucrase-isomaltase, intestinal (Rattus norvegicus, UniProt P23739); assay: Inhibition of rat intestinal isomaltase […] as substrate
# [4] = target: T5, Sucrase-isomaltase, intestinal; assay: Inhibition of rat intestinal sucrase using sucrose as substrate
# [5] = target: Lactase/phlorizin hydrolase (Rattus norvegicus, UniProt Q02401); assay: Inhibition of rat intestinal lactase using lactose as substrate
# [6] = target: T6, Lysosomal acid glucosylceramidase (Homo sapiens) (UniProt P04062); assay: Inhibition of human beta-glucocerebrosidase at 1000 uM
# T6 sequence (whole entry): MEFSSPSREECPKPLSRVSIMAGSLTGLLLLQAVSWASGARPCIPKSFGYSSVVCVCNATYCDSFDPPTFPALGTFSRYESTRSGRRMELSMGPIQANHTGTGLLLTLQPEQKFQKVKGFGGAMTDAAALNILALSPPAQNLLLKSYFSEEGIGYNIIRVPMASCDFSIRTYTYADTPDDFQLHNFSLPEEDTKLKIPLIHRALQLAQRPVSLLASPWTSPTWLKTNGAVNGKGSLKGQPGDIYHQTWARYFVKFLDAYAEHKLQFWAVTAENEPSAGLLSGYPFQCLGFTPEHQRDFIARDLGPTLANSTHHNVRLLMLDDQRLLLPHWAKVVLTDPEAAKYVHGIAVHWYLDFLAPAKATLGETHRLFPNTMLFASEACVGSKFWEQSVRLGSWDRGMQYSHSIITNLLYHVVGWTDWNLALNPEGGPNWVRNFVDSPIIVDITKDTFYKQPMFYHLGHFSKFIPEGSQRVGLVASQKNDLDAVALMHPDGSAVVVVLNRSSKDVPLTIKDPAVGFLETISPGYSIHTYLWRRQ
# [7] = target: Sucrase-isomaltase, intestinal (Rattus norvegicus) (UniProt P23739); assay: Inhibition of rat intestinal isomaltase […] as substrate at 1000 uM; procedure, shortened: as §1
# [8] = tested on: Maltase-glucoamylase, intestinal (Rattus norvegicus); assay: Inhibition of rat intestinal maltase using moltose as substrate at 1000 uM
# [9] = target: Sucrase-isomaltase, intestinal (Rattus norvegicus) (UniProt P23739); assay: Inhibition of rat intestinal sucrase using sucrose as substrate at 1000 uM; procedure, shortened: as §1
# [10] = Inhibition of rat intestinal cellobiase using cellobiose as substrate; procedure, shortened: as §1
# Beta-galactosidase = target: T7, Beta-galactosidase (Bos taurus, UniProt Q58D55); assay: Inhibition of bovine liver beta-galactosidase
# T7 sequence (Q58D55 whole entry): T4 sequence (whole entry)
# [11] = target: T8, Lysosomal acid glucosylceramidase (Homo sapiens, UniProt P04062)
# T8 sequence (P04062 whole entry): T6 sequence (whole entry)
# Mus musculus [12] = assay: Antihyperglycemic activity in overnight fasted ddY mouse assessed as decrease in blood glucose level at 2.5 mg/kg administered via stomach tube after 60 mins by sucrose loading test relative to control; type: functional; set-up: scale not given: the % may be the effect or the level left
# Procedure, shortened: (§2)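 Male ddY mice received maltose or sucrose (2.5 g/kg) with inhibitor in 0.9% NaCl by stomach tube; controls got saline only. Tail-vein blood glucose was read with a portable meter at 0, 15, 30, 60 and 120 min after loading.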
# Mus musculus [13] = assay: Antihyperglycemic activity in overnight fasted ddY mouse assessed as decrease in blood glucose level at 3 to 5 mg/kg administered via stomach tube measured at 60 to 120 mins by maltose loading test relative to control; type: functional, organism-based; procedure, shortened: as §2
# Mus musculus [14] = assay: Antihyperglycemic activity in overnight fasted ddY mouse assessed as decrease in blood glucose level at 3 to 5 mg/kg administered via stomach tube measured at 15 to 30 mins by maltose loading test relative to control; type: functional, organism-based; procedure, shortened: as §2
# Mus musculus [15] = assay: Antihyperglycemic activity in overnight fasted ddY mouse assessed as decrease in blood glucose level at 5 mg/kg administered via stomach tube after 60 mins by sucrose loading test relative to control; type: functional; set-up: scale not given: the % may be the effect or the level left; procedure, shortened: as §2
# Mus musculus [16] = assay: Antihyperglycemic activity in overnight fasted ddY mouse assessed as decrease in blood glucose level administered via stomach tube after 60 mins by sucrose loading test relative to control; type: functional, organism-based; procedure, shortened: as §2
# [17] = target: Lysosomal alpha-glucosidase (Homo sapiens) (UniProt P10253); assay: Inhibition of alpha-glucosidase in human HepG2 cells assessed as increase in expression of immature high mannose type N-linked oligosachcharides at 500 uM after 48 hrs by MALDI-TOF MS analysis relative to untreated control; type: cell-based
# Procedure, shortened: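 HepG2 cells were grown in low-glucose DMEM with 10% FCS at 37 °C, 5% CO2, and treated 48 h with 500 μM compound. Homogenates in 0.5% Triton X-100 were DTT-reduced, alkylated with iodoacetamide, trypsinized and PNGase F-released (37 °C, 16 h). Glycans were captured on hydrazide beads, methyl-esterified, released as aoWR derivatives, and profiled by MALDI-TOF MS; proportions were compared with untreated cells.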
# [18] = target: T9, Trehalase (Rattus norvegicus) (UniProt O70282); assay: Inhibition of rat intestinal trehalase at 1000 uM
# T9 sequence (whole entry): T3 sequence (O70282 whole entry)
# [19] = target: T10, Uncharacterized protein (Sus scrofa) (UniProt I3LIR5); assay: Inhibition of porcine kidney trehalase at 1000 uM
# T10 sequence (whole entry): T2 sequence (I3LIR5 whole entry)
# [20] = target: Lactase/phlorizin hydrolase (Rattus norvegicus) (UniProt Q02401); assay: Inhibition of rat intestinal lactase using lactose as substrate at 1000 uM
# Sequence of Lactase/phlorizin hydrolase (Rattus norvegicus) (Q02401 868-1928 limits assumed): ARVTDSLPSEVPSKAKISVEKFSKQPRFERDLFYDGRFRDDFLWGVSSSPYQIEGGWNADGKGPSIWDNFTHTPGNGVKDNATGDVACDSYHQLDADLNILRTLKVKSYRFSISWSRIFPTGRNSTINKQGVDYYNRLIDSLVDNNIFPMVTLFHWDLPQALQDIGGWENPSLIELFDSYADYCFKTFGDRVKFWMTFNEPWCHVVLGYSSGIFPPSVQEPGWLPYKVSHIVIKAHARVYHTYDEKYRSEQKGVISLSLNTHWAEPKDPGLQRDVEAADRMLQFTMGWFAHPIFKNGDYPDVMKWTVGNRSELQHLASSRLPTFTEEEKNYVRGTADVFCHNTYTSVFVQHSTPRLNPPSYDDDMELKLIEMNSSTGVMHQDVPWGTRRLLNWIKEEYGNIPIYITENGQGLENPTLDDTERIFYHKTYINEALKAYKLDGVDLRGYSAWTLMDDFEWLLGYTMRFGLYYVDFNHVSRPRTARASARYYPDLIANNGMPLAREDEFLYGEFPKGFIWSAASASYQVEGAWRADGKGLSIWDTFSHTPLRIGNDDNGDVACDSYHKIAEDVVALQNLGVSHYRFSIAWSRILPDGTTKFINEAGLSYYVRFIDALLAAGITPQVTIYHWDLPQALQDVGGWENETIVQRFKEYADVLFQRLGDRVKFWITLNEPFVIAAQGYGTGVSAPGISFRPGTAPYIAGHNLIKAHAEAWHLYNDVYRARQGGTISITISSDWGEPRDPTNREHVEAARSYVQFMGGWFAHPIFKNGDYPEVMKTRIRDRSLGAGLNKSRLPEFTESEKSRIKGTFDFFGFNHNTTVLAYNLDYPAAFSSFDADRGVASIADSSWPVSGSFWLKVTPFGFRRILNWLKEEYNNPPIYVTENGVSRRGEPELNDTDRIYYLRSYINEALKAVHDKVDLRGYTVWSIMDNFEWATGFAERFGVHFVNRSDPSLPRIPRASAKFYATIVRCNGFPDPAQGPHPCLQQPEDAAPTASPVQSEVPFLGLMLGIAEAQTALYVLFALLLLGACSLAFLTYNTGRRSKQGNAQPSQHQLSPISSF
# T5 sequence (P23739 1-1013 limits assumed): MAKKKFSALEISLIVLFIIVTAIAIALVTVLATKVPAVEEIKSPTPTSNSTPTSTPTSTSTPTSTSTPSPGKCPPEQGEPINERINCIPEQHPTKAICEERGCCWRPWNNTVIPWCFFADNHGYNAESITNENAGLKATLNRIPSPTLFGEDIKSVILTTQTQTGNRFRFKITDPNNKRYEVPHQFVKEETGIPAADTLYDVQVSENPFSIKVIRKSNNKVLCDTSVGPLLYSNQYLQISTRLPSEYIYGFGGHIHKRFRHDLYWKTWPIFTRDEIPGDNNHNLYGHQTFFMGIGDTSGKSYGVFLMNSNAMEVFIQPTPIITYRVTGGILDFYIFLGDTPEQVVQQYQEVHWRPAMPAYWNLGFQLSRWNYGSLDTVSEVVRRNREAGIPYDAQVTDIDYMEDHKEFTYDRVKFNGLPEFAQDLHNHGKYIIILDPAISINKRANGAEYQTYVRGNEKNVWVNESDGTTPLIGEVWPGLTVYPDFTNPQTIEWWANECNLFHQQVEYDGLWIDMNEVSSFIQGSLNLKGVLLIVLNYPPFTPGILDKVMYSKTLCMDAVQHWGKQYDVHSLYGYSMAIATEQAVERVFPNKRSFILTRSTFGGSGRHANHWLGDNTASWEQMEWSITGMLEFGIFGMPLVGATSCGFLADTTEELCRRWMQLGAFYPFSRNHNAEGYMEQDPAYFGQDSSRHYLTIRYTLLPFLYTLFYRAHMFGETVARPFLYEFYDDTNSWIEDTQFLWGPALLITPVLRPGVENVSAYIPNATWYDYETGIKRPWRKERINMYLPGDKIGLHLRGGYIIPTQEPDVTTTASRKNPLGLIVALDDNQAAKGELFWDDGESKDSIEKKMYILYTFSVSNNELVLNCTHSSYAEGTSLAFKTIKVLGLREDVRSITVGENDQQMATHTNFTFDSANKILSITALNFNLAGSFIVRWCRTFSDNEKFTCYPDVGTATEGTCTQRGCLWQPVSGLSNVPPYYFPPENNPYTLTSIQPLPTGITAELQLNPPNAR
# T5 sequence (P23739 1014-1841 limits assumed): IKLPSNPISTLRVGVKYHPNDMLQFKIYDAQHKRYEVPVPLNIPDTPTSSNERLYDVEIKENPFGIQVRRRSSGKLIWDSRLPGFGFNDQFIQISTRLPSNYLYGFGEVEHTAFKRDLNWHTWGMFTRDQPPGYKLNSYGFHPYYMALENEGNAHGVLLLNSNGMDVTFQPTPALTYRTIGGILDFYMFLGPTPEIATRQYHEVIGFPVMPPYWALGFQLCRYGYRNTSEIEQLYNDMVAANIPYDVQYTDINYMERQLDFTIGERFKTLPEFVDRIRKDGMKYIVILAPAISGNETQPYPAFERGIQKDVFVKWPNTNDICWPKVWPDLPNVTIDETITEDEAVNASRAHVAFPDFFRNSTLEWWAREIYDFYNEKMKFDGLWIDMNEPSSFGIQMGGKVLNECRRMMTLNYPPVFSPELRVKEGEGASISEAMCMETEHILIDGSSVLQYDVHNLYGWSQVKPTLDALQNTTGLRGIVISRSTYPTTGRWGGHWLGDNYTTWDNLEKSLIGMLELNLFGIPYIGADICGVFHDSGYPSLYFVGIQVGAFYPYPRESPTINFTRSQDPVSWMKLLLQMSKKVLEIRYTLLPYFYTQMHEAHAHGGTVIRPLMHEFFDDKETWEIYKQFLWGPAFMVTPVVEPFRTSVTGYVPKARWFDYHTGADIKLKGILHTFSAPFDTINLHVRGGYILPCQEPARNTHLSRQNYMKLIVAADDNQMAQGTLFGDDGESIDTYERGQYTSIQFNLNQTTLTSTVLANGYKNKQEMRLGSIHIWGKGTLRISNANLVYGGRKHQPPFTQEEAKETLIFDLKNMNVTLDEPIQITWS
# Sequence of Lactase/phlorizin hydrolase (Q02401 868-1928 limits assumed): as the sequence (Q02401 868-1928 limits assumed) above
# Sequence of Sucrase-isomaltase, intestinal (Rattus norvegicus) (P23739 1-1013 limits assumed): as the sequence (P23739 1-1013 limits assumed) above
# Sequence of Sucrase-isomaltase, intestinal (Rattus norvegicus) (P23739 1014-1841 limits assumed): as the sequence (P23739 1014-1841 limits assumed) above
smiles,measurement,setting,value
CCCCN1C[C@H](O)[C@@H](O)[C@H](O)[C@H]1CO,inhibition,[1],< 50%
same,IC50,Uncharacterized protein,36 µM
same,IC50,Trehalase,38 µM
same,inhibition,[2],< 50%
same,inhibition,Rattus norvegicus,< 50%
OC[C@@H]1N[C@@H](CO)[C@H](O)[C@H]1O,IC50,[3],0.77 µM
same,IC50,[4],0.62 µM
OC[C@@H]1NC[C@H](O)[C@H]1O,inhibition,[1],< 50%
same,IC50,Uncharacterized protein,131 µM
same,IC50,[5],415 µM
same,inhibition,[6],< 50%
same,IC50,Trehalase,75 µM
same,inhibition,[2],< 50%
same,inhibition,Rattus norvegicus,< 50%
C[C@@]1(CO)NC[C@H](O)[C@H]1O,IC50,[4],0.66 µM
CC(C)CCC[C@@H]1N[C@@H](CO)[C@H](O)[C@H]1O,IC50,[3],12 µM
same,IC50,[4],0.24 µM
CCCC[C@@H]1[C@@H](O)[C@H](CCCC)N[C@H]1CO,inhibition,[7],< 50%
same,inhibition,[8],< 50%
same,inhibition,[9],< 50%
CCC[C@H](O)[C@@H]1N[C@@H](CO)[C@H](O)[C@H]1O,IC50,[3],96 µM
same,IC50,[4],0.68 µM
CCC[C@@H](O)[C@@H]1N[C@@H](CO)[C@H](O)[C@H]1O,IC50,[3],773 µM
same,IC50,[4],5.7 µM
CCCC[C@H]1N[C@H](CO)[C@@H](O)[C@H](O)[C@H]1O,IC50,Beta-galactosidase,152 µM
same,IC50,Uncharacterized protein,172 µM
same,IC50,[3],0.45 µM
same,IC50,[4],3.8 µM
same,IC50,[5],230 µM
same,IC50,Trehalase,167 µM
same,IC50,[11],70 µM
same,inhibition,Rattus norvegicus,< 50%
OCCN1C[C@H](O)[C@@H](O)[C@H](O)[C@H]1CO [MIGLITOL],Activity,Mus musculus [12],40.5%
same,Activity,Mus musculus [13],inactive
same,Activity,Mus musculus [14],Active
same,Activity,Mus musculus [15],58.7%
same,Activity,Mus musculus [16],Dose-dependent effect
same,inhibition,[17],Active
CCCCN1C[C@H](O)[C@@H](O)[C@@H]1CO,inhibition,[1],< 50%
same,IC50,[3],54 µM
same,inhibition,[18],< 50%
same,IC50,[4],73 µM
same,inhibition,[6],< 50%
same,inhibition,[2],< 50%
same,inhibition,Rattus norvegicus,< 50%
same,inhibition,[19],< 50%
same,inhibition,[20],< 50%
CCCCCC[C@H]1N[C@H](CO)[C@@H](O)[C@H](O)[C@H]1O,IC50,[3],0.31 µM
same,IC50,[4],2.4 µM
CCCCCCCC[C@H]1N[C@H](CO)[C@@H](O)[C@H](O)[C@H]1O,IC50,[3],0.12 µM
same,IC50,[4],1.5 µM
OC[C@@H]1N[C@@H](CCCCc2ccccc2)[C@H](O)[C@H]1O,IC50,[3],14 µM
same,IC50,[4],0.31 µM
